In ChEMBL document CHEMBL1153746, “Mansouramycins A-D, cytotoxic isoquinolinequinones from a marine streptomycete” (J Nat Prod, 2009):

Key:
Assay type in all cases: functional, cell-based
[1] = Cytotoxicity against human GXF251L cells after 4 days by propidium iodide assay; details: GXF 251L, 96 h
In short: (§1)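 Monolayer cell proliferation assay across a panel of up to 36 human tumour lines covering 14 solid tumour types. Lines came either from patient tumours grown as subcutaneous xenografts in NMRI nu/nu mice or from culture collections (ATCC, NCI, DSMZ). Potency is given as IC50.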

SF-268 = test: Cytotoxicity against human SF268 cells after 4 days by propidium iodide assay; details: SF-268, 96 h; in short: as §1
[2] = Cytotoxicity against human 276L cells after 4 days by propidium iodide assay; details: 96 h; in short: as §1
[3] = Cytotoxicity against human 899L cells after 4 days by propidium iodide assay; details: 96 h; in short: as §1
[4] = Cytotoxicity against human 899 cells after 7 to 20 days by clonogenic assay
In short: (§2)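 Colony formation assay for clonogenicity. Cell suspensions were prepared from patient-derived human tumour xenografts, kept by serial subcutaneous passage in NMRI nu/nu mice. Cells were embedded and incubated in culture medium containing soft agar. Potency is given as IC50.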

HCT-116 = test: Cytotoxicity against human HCT116 cells after 4 days by propidium iodide assay; details: HCT-116, 96 h; in short: as §1
[5] = Cytotoxicity against human RXF 486L cells after 4 days by propidium iodide assay; details: 96 h; in short: as §1
LNCaP = test: Cytotoxicity against human LNCAP cells after 4 days by propidium iodide assay; details: 96 h; in short: as §1
[6] = Cytotoxicity against human UXF 1138L cells after 4 days by propidium iodide assay; details: 96 h; in short: as §1
[7] = Cytotoxicity against human RXF 944L cells after 4 days by propidium iodide assay; details: 96 h; in short: as §1
[8] = Cytotoxicity against human 629L cells after 4 days by propidium iodide assay; details: 96 h; in short: as §1
[9] = Cytotoxicity against human 289L cells after 4 days by propidium iodide assay; details: 96 h; in short: as §1
PANC-1 = test: Cytotoxicity against human PANC1 cells after 4 days by propidium iodide assay; details: PANC-1, 96 h; in short: as §1
[10] = Cytotoxicity against human BXF T24 cells after 4 days by propidium iodide assay; details: T-24, 96 h; in short: as §1
[11] = Cytotoxicity against human LXFL 529L cells after 4 days by propidium iodide assay; details: 96 h; in short: as §1
[12] = Cytotoxicity against human 1218L cells after 4 days by propidium iodide assay; details: 96 h; in short: as §1
DU-145 = test: Cytotoxicity against human DU145 cells after 4 days by propidium iodide assay; details: DU-145, 96 h; in short: as §1
[13] = Cytotoxicity against human 514L cells after 4 days by propidium iodide assay; details: 96 h; in short: as §1
[14] = Cytotoxicity against human 1218 cells after 7 to 20 days by clonogenic assay; in short: as §2
[15] = Cytotoxicity against human RXF631 cells after 7 to 20 days by clonogenic assay; details: RXF 631; in short: as §2
[16] = Cytotoxicity against human 1752L cells after 4 days by propidium iodide assay; details: 96 h; in short: as §1
HT-29 = test: Cytotoxicity against human HT-29 cells after 4 days by propidium iodide assay; details: HT-29, 96 h; in short: as §1
[17] = Cytotoxicity against human 276 cells after 7 to 20 days by clonogenic assay; in short: as §2
[18] = Cytotoxicity against human 526L cells after 4 days by propidium iodide assay; details: 96 h; in short: as §1
[19] = Cytotoxicity against human 498NL cells after 4 days by propidium iodide assay; details: 96 h; in short: as §1
[20] = Cytotoxicity against human MAXF 401NL cells after 4 days by propidium iodide assay; details: 96 h; in short: as §1
[21] = Cytotoxicity against human 536L cells after 4 days by propidium iodide assay; details: 96 h; in short: as §1
NCI-H460 = test: Cytotoxicity against human H460 cells after 4 days by propidium iodide assay; details: NCI-H460, 96 h; in short: as §1
[22] = Cytotoxicity against human 1781L cells after 4 days by propidium iodide assay; details: 96 h; in short: as §1
[23] = Cytotoxicity against human 520L cells after 4 days by propidium iodide assay; details: 96 h, in the assay text read “MTT assay” for “propidium iodide assay”; in short: as §1
[24] = Cytotoxicity against human 1322 cells after 7 to 20 days by clonogenic assay; in short: as §2
OVCAR-3 = test: Cytotoxicity against human OVCAR-3 cells after 4 days by propidium iodide assay; details: OVCAR-3, 96 h; in short: as §1
[25] = Cytotoxicity against human NSB008 cells after 7 to 20 days by clonogenic assay
In short: (§3)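 Colony formation assay on hematopoietic stem cells from cord blood, used as nonmalignant tissue. Cells were embedded and incubated in culture medium containing methyl cellulose. Potency is given as IC50.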

[26] = Cytotoxicity against human LXFA 526 cells after 7 to 20 days by clonogenic assay; in short: as §2
[27] = Cytotoxicity against human PC3M cells after 4 days by propidium iodide assay; details: PC-3M, 96 h; in short: as §1
[28] = Cytotoxicity against human 1619L cells after 4 days by propidium iodide assay; details: 96 h, in the assay text read “MTT assay” for “propidium iodide assay”; in short: as §1
[29] = Cytotoxicity against human LXFA 629L cells after 7 to 20 days by clonogenic assay; in short: as §2
[30] = Cytotoxicity against human 1121L cells after 4 days by propidium iodide assay; details: 96 h; in short: as §1
[31] = Cytotoxicity against human 393NL cells after 4 days by propidium iodide assay; details: 96 h; in short: as §1
[32] = Cytotoxicity against human 575 cells after 7 to 20 days by clonogenic assay; in short: as §2
[33] = Cytotoxicity against human 1657L cells after 4 days by propidium iodide assay; details: 96 h; in short: as §1
[34] = Cytotoxicity against human 394NL cells after 4 days by propidium iodide assay; details: 96 h; in short: as §1
[35] = Cytotoxicity against human NSB005 cells after 7 to 20 days by clonogenic assay; in short: as §3
[36] = Cytotoxicity against human 401 cells after 7 to 20 days by clonogenic assay; in short: as §2
MCF7 = test: Cytotoxicity against human MCF7 cells after 4 days by propidium iodide assay; details: MCF7, 96 h; in short: as §1
CWR22R = test: Cytotoxicity against human 22Rv1 cells after 4 days by propidium iodide assay; details: 22Rv1, 96 h; in short: as §1
[37] = Cytotoxicity against human 243 cells after 7 to 20 days by clonogenic assay; in short: as §2
[38] = Cytotoxicity against human 514 cells after 7 to 20 days by clonogenic assay; in short: as §2
[39] = Cytotoxicity against human MEXF 462NL cells after 4 days by propidium iodide assay; details: 96 h; in short: as §1
[40] = in the assay text read “MTT assay” for “propidium iodide assay”

In the case of `CNC1=CC(=O)c2cc(C)ncc2C1=O`, the IC50 [1] is reported as 3.6 µM, the IC50 (SF-268) is reported as 1.8 µM and the IC50 [2] is reported as 0.35 µM. It also gave an IC50 [3, 40] of 6.6 µM, an IC50 [4] of 5.35 µM and an IC50 (HCT-116) of 3.62 µM. The IC50 [5] was 50.6 µM, the IC50 (LNCaP) was 6.36 µM and the IC50 [6, 40] was 2.23 µM. For the same compound, the IC50 [7] was 5.43 µM, the IC50 [8] was 1.18 µM and the IC50 [9] was 3.04 µM. For the same compound, the IC50 (PANC-1) was 3.83 µM, the IC50 [10] was 0.61 µM and the IC50 [11] was 4.88 µM. For the same compound, the IC50 [12] was 10.3 µM, the IC50 (DU-145) was 0.34 µM and the IC50 [13] was 2.02 µM. For the same compound, the IC50 [14] was 4.34 µM, the IC50 [15] was 7.81 µM and the IC50 [16] was 6.02 µM. It also gave an IC50 (HT-29) of 1.98 µM, an IC50 [17] of 0.33 µM and an IC50 [18] of 10.6 µM. For the same compound, the IC50 [19] was 5.21 µM, the IC50 [20] was 17.3 µM and the IC50 [21] was 0.38 µM. The IC50 (NCI-H460) was 3.92 µM, the IC50 [22] was 9.89 µM and the IC50 [23] was 0.24 µM. For the same compound, the IC50 [24] was 8.35 µM, the IC50 (OVCAR-3; [40]) was 7.64 µM and the IC50 [25] was 4.53 µM. For the same compound, the IC50 [26] was 4.31 µM, the IC50 [27] was 6.04 µM and the IC50 [28] was 4.01 µM. It also gave an IC50 [29] of 1.63 µM, an IC50 [30] of 6.56 µM and an IC50 [31] of 4.16 µM. For the same compound, the IC50 [32] was 8.35 µM, the IC50 [33, 40] was 4.93 µM and the IC50 [34] was 5.72 µM. The IC50 [35] was 4.58 µM, the IC50 [36] was 3.89 µM and the IC50 (MCF7) was 1.11 µM. It also gave an IC50 (CWR22R) of 4.69 µM, an IC50 [37] of 10.3 µM and an IC50 [38] of 0.05 µM. It also gave an IC50 [39] of 19 µM.

Compound `CNC1=C(Cl)C(=O)c2cc(C)ncc2C1=O` has an IC50 [1] of 1.75 µM, an IC50 [2] of 0.36 µM and an IC50 [3] of 13.9 µM. It also gave an IC50 [5] of 17.9 µM, an IC50 [6] of 1.68 µM and an IC50 [8] of 1.23 µM. The IC50 [9] was 5.96 µM, the IC50 [11] was 1.54 µM and the IC50 [12] was 1.38 µM. The IC50 [16] was 5.19 µM, the IC50 [19] was 1.34 µM and the IC50 [20] was 3.55 µM. The IC50 (OVCAR-3) was 2 µM, the IC50 [27] was 3.23 µM and the IC50 [31] was 1.57 µM. For the same compound, the IC50 [33] was 1.81 µM, the IC50 (CWR22R) was 5.67 µM and the IC50 [39] was 5.64 µM.
